According to ChEMBL document CHEMBL1122986, “Aldosterone antagonists. 1. Synthesis and activities of 6 beta,7 beta:15 beta,16 beta-dimethylene steroidal spirolactones” (J Med Chem, 1985):
Activity calls are given as the source filed them. The rule behind the calls is not given here.

How the values were obtained:
[1] = biological target: T1, Mineralocorticoid receptor (Rattus norvegicus) (UniProt P22199); assay: Relative potency as antialdosterone activity compared to spironolactone 1 hr after oral administration; No activity; format: functional, organism-based
T1 sequence (whole entry): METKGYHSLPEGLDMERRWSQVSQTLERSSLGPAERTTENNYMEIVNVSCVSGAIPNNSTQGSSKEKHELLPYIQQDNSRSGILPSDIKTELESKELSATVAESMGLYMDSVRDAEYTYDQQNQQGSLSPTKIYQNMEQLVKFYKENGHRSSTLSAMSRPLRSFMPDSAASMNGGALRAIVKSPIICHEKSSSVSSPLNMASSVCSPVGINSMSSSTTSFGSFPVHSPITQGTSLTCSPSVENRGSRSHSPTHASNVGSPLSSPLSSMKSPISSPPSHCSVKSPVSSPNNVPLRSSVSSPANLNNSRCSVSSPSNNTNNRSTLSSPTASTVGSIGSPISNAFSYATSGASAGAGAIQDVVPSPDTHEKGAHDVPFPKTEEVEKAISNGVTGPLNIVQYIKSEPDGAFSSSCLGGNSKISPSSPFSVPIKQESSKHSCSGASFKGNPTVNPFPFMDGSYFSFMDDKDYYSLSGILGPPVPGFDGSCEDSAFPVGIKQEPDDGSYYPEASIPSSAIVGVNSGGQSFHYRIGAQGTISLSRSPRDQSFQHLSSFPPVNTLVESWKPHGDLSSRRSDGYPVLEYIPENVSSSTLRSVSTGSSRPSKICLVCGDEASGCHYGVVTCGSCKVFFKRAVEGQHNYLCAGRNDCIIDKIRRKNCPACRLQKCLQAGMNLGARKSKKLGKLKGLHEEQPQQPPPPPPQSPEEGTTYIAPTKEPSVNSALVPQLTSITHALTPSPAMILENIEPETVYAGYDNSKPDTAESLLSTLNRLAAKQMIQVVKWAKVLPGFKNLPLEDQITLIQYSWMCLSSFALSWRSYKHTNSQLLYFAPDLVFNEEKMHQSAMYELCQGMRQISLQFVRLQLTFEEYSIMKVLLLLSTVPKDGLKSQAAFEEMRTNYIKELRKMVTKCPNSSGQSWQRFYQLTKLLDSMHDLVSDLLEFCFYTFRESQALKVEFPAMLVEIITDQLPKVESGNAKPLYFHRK
Outline: (§1)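 Adrenalectomized Wistar rats (140–160 g) were maintained on fluocortolone caproate 1 mg/kg on the day of surgery and fluocortolone 10 mg/kg sc one day before testing. Rats were infused with saline-glucose (0.05% NaCl, 5% glucose) containing aldosterone 50 μg/L at 3 mL/h. Compounds were given orally 1 h before infusion at 6.7, 13.4 and 26.8 mg/kg. Hourly urine Na and K were measured by flame photometry over 10–15 h.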

[2] = biological target: T2, Androgen receptor (Rattus norvegicus) (UniProt P15207); assay: Binding affinity for rat androgen receptor compared to dihydrotestosterone; No affinity
T2 sequence (whole entry): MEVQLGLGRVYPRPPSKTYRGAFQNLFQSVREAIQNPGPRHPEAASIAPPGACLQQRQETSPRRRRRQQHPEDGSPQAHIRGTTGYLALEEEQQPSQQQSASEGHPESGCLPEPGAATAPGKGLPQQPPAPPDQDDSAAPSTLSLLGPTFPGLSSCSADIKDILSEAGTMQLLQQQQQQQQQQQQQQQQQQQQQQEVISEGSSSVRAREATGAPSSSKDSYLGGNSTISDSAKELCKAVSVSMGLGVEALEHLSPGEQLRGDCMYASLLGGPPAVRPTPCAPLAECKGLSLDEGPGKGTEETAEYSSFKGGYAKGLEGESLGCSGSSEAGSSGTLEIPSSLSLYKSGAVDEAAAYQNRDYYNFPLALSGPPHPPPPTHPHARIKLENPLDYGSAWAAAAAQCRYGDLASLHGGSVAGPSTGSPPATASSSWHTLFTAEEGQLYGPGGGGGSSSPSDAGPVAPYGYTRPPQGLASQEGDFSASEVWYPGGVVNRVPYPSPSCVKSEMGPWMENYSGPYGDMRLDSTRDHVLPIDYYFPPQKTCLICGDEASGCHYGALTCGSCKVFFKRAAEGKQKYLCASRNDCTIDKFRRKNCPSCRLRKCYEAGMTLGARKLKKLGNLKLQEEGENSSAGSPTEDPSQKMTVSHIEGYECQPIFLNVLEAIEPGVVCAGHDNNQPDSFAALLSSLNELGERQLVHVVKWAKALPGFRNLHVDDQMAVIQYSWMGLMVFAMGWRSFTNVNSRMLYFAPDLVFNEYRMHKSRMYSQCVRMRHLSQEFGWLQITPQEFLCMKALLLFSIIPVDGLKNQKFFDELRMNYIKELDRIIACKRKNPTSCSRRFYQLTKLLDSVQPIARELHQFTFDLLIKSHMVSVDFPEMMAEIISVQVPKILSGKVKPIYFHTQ

[3] = biological target: T3, Progesterone receptor (Oryctolagus cuniculus) (UniProt P06186); assay: Binding affinity for rat progesterone receptor compared to progesterone
T3 sequence (whole entry): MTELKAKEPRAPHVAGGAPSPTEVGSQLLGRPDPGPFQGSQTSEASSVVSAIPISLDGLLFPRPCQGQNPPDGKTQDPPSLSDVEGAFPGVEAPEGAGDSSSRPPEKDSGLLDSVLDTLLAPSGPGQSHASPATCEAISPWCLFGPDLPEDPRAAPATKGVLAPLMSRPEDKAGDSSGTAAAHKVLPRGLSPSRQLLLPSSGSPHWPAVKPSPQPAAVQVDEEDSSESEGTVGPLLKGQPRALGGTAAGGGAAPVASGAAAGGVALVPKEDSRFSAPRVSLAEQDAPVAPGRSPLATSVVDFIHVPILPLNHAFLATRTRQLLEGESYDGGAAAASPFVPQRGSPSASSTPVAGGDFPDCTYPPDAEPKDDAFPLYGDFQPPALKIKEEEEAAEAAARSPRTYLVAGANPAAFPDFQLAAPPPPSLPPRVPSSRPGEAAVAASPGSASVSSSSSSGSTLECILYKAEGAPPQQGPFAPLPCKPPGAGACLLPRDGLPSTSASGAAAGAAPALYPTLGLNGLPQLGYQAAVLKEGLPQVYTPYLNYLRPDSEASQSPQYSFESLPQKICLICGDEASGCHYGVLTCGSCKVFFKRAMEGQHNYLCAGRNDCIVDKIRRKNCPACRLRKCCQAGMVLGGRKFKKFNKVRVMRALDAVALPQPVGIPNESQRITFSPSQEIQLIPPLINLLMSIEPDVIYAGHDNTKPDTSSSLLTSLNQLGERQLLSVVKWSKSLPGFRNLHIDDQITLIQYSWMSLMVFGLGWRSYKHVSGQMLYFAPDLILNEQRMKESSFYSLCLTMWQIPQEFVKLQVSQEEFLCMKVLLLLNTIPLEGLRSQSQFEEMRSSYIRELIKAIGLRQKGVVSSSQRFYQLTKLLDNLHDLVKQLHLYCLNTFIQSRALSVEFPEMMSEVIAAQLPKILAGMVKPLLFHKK

[4] = biological target: T3, Progesterone receptor (Oryctolagus cuniculus); assay: Progestational activity in rabbit at 30.0 mg/kg oral dose; format: functional, organism-based; set-up: dose 30 mg/kg
Outline: (§2)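 Clauberg test in rabbits after oral administration, run by literature procedures. Doses are listed […], and the read-out is the McPhail index.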

[5] = biological target: T1, Mineralocorticoid receptor (Rattus norvegicus); assay: Relative potency as antialdosterone activity compared to spironolactone 1 hr after oral administration; format: functional, organism-based; outline: as §1
[6] = biological target: T2, Androgen receptor (Rattus norvegicus)
[7] = biological target: T1, Mineralocorticoid receptor (Rattus norvegicus); assay: Relative potency as antialdosterone activity compared to spironolactone 1 hr after oral administration; NA denotes no activity; format: functional, organism-based; outline: as §1
[8] = biological target: T3, Progesterone receptor (Oryctolagus cuniculus); assay: Binding affinity for rat progesterone receptor compared to progesterone; No affinity
[9] = biological target: T3, Progesterone receptor (Oryctolagus cuniculus); assay: Progestational activity in rabbit at 0.3 mg/kg oral dose; format: functional, organism-based; set-up: dose 0.3 mg/kg; outline: as §2
[10] = biological target: T3, Progesterone receptor (Oryctolagus cuniculus); assay: Progestational activity in rabbit at 3.0 mg/kg oral dose; format: functional, organism-based; set-up: dose 3 mg/kg; outline: as §2
[11] = biological target: T3, Progesterone receptor (Oryctolagus cuniculus); assay: Progestational activity in rabbit at 1.0 mg/kg oral dose; format: functional, organism-based; set-up: dose 1 mg/kg; outline: as §2

CC12CCC(=O)C=C1C1CC1C1C2CC(O)C2(C)C1C1CC1[C@@]21CCC(=O)O1 (some centres undefined)
MRP [1]: inactive
Competition factor [2]: inactive
Competition factor [3]: 25

CC12C(=CC(=O)C[C@@H]1S)C1CC1C1C2CCC2(C)C1C1CC1[C@@]21CCC(=O)O1 (some centres undefined)
McPhail index [4]: 3.5
Competition factor [3]: 5.8
MRP [5]: > 100
Competition factor [6]: 63

C=C1CC2(C)C(=CC1=O)C1CC1C1C2CCC2(C)C1C1CC1[C@@]21CCC(=O)O1 (some centres undefined)
MRP [1]: inactive
Competition factor [2]: inactive
Competition factor [3]: 18

CC12CCC(=O)C=C1C1CC1C1C2[C@H](O)CC2(C)C1C1CC1[C@@]21CCC(=O)O1 (some centres undefined)
MRP [1]: inactive
Competition factor [2]: inactive
Competition factor [3]: 195

CC(=O)S[C@@H]1CC2=CC(=O)CC[C@]2(C)[C@H]2CC[C@@]3(C)[C@@H](CC[C@@]34CCC(=O)O4)[C@H]12
Competition factor [3]: 21
MRP [5]: 100

CC12C(=CC(=O)C[C@@H]1C#N)C1CC1C1C2CCC2(C)C1C1CC1[C@@]21CCC(=O)O1 (some centres undefined)
MRP [7]: inactive

C[C@H]1CC2(C)C(=CC1=O)C1CC1C1C2CCC2(C)C1C1CC1[C@@]21CCC(=O)O1 (some centres undefined)
Competition factor [2]: inactive
Competition factor [3]: 30
MRP [5]: 100

CC12C=C(Cl)C(=O)C=C1C1CC1C1C2CCC2(C)C1C1CC1[C@@]21CCC(=O)O1 (some centres undefined)
MRP [1]: inactive
Competition factor [3]: 33

C[C@]12CCC(=O)C=C1[C@@H]1C[C@@H]1[C@H]1[C@@H]3[C@@H]4C[C@@H]4[C@@]4(CCC(=O)O4)[C@@]3(C)CC[C@@H]12
Competition factor [3]: 2.7
MRP [5]: 685

C[C@@H]1CC2(C)C(=CC1=O)C1CC1C1C2CCC2(C)C1C1CC1[C@@]21CCC(=O)O1 (some centres undefined)
Competition factor [2]: inactive
Competition factor [3]: 105
MRP [5]: < 100

C[C@H]1CC(=O)C=C2C3CC3C3C(CCC4(C)C3C3CC3[C@@]43CCC(=O)O3)C21C (some centres undefined)
MRP [5]: 100
Competition factor [6]: 70

CC(=O)S[C@H]1CC(=O)C=C2C3CC3C3C(CCC4(C)C3C3CC3[C@@]43CCC(=O)O3)C21C (some centres undefined)
Competition factor [8]: inactive
MRP [5]: 100

CS[C@H]1CC(=O)C=C2C3CC3C3C(CCC4(C)C3C3CC3[C@@]43CCC(=O)O3)C21C (some centres undefined)
McPhail index [4]: 3.8
Competition factor [8]: inactive
Competition factor [2]: inactive
MRP [5]: 240

CC12C(=CC(=O)CC1O)C1CC1C1C2CCC2(C)C1C1CC1[C@@]21CCC(=O)O1 (some centres undefined)
Competition factor [2]: inactive
Competition factor [3]: 19
MRP [5]: 45

CC12CCC(=O)C(Cl)=C1C1CC1C1C2CCC2(C)C1C1CC1[C@@]21CCC(=O)O1 (some centres undefined)
MRP [1]: inactive

CC12C(=CC(=O)[C@@H]3C[C@@H]31)C1CC1C1C2CCC2(C)C1C1CC1[C@@]21CCC(=O)O1 (some centres undefined)
Competition factor [3]: 2.1
MRP [5]: 520
Competition factor [6]: 25

CC12C=CC(=O)C=C1C1CC1C1C2CCC2(C)C1C1CC1[C@@]21CCC(=O)O1 (some centres undefined)
McPhail index [9]: 1
McPhail index [10]: 2.7
Competition factor [3]: 6.5
McPhail index [11]: 2.2
MRP [5]: 745
Competition factor [6]: 150

CC1=CC2(C)C(=CC1=O)C1CC1C1C2CCC2(C)C1C1CC1[C@@]21CCC(=O)O1 (some centres undefined)
MRP [1]: inactive
Competition factor [3]: 35
